Experimental data taken from ChEMBL document CHEMBL4118197, “The discovery and preclinical evaluation of BMS-707035, a potent HIV-1 integrase strand transfer inhibitor” (Bioorg Med Chem Lett, 2018).
Values after ≈ are worked out from the molar mass of the structure shown.

How the values were obtained:
[1] = Drug uptake in normal healthy human at 600 mg, po qd after 24 hrs; format: ADME, organism-based; conditions: in vivo, read-out: Drug uptake
Summary of the method: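 Healthy volunteers given 600 mg orally once daily; mean plasma concentration measured 24 h post-dose (C24h).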

[2] = Protein binding in dog plasma; format: ADME, cell-free, Canis lupus familiaris; conditions: read-out: PPB (converted)
[3] = Drug metabolism in rat liver microsomes assessed as CYP-mediated metabolism by measuring compound half life; format: ADME
Summary of the method: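 Microsomal stability with NADPH (CYP-dependent) in rat, cynomolgus, dog and human microsomes; half-life in min.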

[4] = Tmax in Sprague-Dawley rat at 4.4 mg/kg, po; format: ADME, organism-based; conditions: in vivo
Salmonella typhimurium = assay: Genotoxicity in Salmonella typhimurium TA100 at =<5000 ug/plate in presence of metabolic activators by Ames test; format: toxicity, organism-based; conditions: salmonella enterica subsp. enterica serovar typhimurium
Summary of the method: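 Bacterial reverse mutation (Ames) test, Salmonella typhimurium TA98 and TA100, up to 5000 µg/plate, with and without metabolic activation.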

[5] = Cmax in dog in 12 month toxicology study; format: ADME, organism-based, Canis lupus familiaris; conditions: in vivo
[6] = Dissociation constant, pKa of the compound; format: physicochemical
Cytochrome P450 2C9 = Cytochrome P450 2C9 (Homo sapiens, UniProt P11712); assay: Inhibition of human CYP2C9; format: ADME
[7] = Clearance in Sprague-Dawley rat at 1 mg/kg, iv after 4 hrs; format: ADME, organism-based; conditions: in vivo
Summary of the method: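 Male Sprague-Dawley rats given 1 mpk IV in PEG400/ethanol (90:10); blood sampled at 5 and 30 min and 1, 2 and 4 h post-dose; clearance from plasma profile.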

[8] = Volume of distribution at steady state in Sprague-Dawley rat at 0.87 mg/kg, iv; format: ADME, organism-based; conditions: in vivo, read-out: Vdss
Cytochrome P450 2C19 = Cytochrome P450 2C19 (Homo sapiens, UniProt P33261); assay: Inhibition of human CYP2C19; format: ADME
[9] = AUC in cynomolgus monkey at 5 mg/kg, po; format: ADME, organism-based, Macaca fascicularis; conditions: in vivo
Summary of the method: (§1)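 Single IV (about 1 mg/kg) and oral (about 5 mg/kg) doses in rat, cynomolgus monkey and dog; CL, t1/2, Vss, Cmax, tmax, AUC and oral bioavailability F derived from plasma concentration-time data.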

[10] = AUC in Beagle dog at 5.2 mg/kg, po; format: ADME, organism-based, Canis lupus familiaris; conditions: in vivo; summary of the method: as §1
Homo sapiens = assay: Toxicity in normal healthy human at 200 to 1200 mg, po, administered as single dose; format: organism-based; conditions: in vivo
Summary of the method: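 Human subjects received single oral doses of 200, 600, 800 or 1200 mg and were monitored for clinically significant adverse events.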

[11] = Volume of distribution at steady state in Beagle dog at 1 mg/kg, iv; format: ADME, organism-based, Canis lupus familiaris; conditions: in vivo, read-out: Vdss
[12] = Ssolubility of the compound at pH 2.3; format: physicochemical; conditions: buffer
[13] = Clearance in Sprague-Dawley rat at 0.87 mg/kg, iv; format: ADME, organism-based; conditions: in vivo; summary of the method: as §1
[14] = Solubility of the compound at pH 8.5; format: physicochemical; conditions: buffer
[15] = Cmax in cynomolgus monkey at 5 mg/kg, po; format: ADME, organism-based, Macaca fascicularis; parameters: dose 5 mg/kg, route oral; conditions: in vivo; summary of the method: as §1
[16] = Cmax in Beagle dog at 5.2 mg/kg, po; format: ADME, organism-based, Canis lupus familiaris; parameters: dose 5.2 mg/kg, route oral; conditions: in vivo; summary of the method: as §1
[17] = Half-life in Sprague-Dawley rat at 0.87 mg/kg, iv; format: ADME, organism-based; conditions: in vivo; summary of the method: as §1
[18] = Protein binding in human plasma; format: ADME, cell-free; conditions: read-out: PPB (converted)
[19] = Permeability across basolateral to apical side in human Caco2 cells at 3 uM; format: ADME, cell-based; conditions: Caco-2, read-out: permeability
Summary of the method: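 Caco-2 monolayer permeability at 3 µM, apical-to-basolateral and basolateral-to-apical, reported in nm/sec.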

[20] = Tmax in cynomolgus monkey at 5 mg/kg, po; format: ADME, organism-based, Macaca fascicularis; conditions: in vivo
[21] = Ssolubility of the compound at pH 6.1; format: physicochemical; conditions: buffer
[22] = AUC in Sprague-Dawley rat at 4.4 mg/kg, po; format: ADME, organism-based; conditions: in vivo; summary of the method: as §1
[23] = target: Human immunodeficiency virus type 1 integrase (Human immunodeficiency virus 1, UniProt Q7ZJM1); assay: Inhibition of HIV1 integrase strand transfer activity
HepG2 = assay: Cytotoxicity against human HepG2 cells; format: cell-based
[24] = Tmax in Beagle dog at 5.2 mg/kg, po; format: ADME, organism-based, Canis lupus familiaris; conditions: in vivo
[25] = Half-life in cynomolgus monkey at 1 mg/kg, iv; format: ADME, organism-based, Macaca fascicularis; conditions: in vivo; summary of the method: as §1

Cytochrome P450 2C19, sequence (P33261 whole entry): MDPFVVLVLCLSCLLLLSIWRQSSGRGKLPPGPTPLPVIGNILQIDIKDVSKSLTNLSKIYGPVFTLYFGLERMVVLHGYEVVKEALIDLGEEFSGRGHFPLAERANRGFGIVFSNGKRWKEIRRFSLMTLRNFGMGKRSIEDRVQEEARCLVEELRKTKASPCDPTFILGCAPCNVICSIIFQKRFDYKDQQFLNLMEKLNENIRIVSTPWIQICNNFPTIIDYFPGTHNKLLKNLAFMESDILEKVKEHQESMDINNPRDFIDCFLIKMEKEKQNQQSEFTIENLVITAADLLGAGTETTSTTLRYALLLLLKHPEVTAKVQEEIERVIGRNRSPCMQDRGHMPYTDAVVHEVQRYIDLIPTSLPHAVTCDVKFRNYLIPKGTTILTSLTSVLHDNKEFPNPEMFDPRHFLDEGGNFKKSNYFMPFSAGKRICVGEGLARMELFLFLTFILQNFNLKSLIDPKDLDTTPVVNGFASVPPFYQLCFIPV
Human immunodeficiency virus type 1 integrase, sequence (Q7ZJM1 whole entry): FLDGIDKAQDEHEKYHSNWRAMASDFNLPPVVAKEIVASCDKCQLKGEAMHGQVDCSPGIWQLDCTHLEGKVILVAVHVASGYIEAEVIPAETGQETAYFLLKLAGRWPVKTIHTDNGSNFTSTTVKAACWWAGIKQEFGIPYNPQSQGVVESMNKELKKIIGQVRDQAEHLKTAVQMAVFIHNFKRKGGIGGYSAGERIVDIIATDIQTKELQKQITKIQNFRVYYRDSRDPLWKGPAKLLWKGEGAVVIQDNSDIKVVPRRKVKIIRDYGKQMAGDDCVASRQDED
Cytochrome P450 2C9, sequence (P11712 whole entry): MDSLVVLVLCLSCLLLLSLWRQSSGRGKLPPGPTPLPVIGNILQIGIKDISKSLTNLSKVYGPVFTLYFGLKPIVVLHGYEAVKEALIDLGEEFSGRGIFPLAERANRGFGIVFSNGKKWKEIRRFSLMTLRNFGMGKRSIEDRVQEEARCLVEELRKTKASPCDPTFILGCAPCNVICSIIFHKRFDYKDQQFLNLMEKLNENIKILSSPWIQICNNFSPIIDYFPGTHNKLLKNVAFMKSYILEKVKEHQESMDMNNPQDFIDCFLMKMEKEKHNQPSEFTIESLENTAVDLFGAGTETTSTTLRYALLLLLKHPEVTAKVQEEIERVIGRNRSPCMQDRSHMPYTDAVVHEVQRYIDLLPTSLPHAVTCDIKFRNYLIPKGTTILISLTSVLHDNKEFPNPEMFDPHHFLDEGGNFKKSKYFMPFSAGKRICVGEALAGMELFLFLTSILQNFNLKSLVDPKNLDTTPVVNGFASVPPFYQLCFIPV

SMILES: CC1(C)OCCn2c1nc(C(=O)NCc1ccc(F)cc1)c(O)c2=O
- concentration at 24 h [1]: 340 ng/mL
- fraction unbound [2]: 0.015
- half-life [3]: > 120 min
- Tmax [4]: 15 min
- Activity (Salmonella typhimurium): Non-Toxic
- Cmax at 12 month [5]: ≥ 67000 ng/mL
- pKa [6]: 6.6
- IC50 (Cytochrome P450 2C9): > 40 µM
- clearance [7]: 9.6 mL/min/kg
- Vd [8]: 0.86 L/kg
- IC50 (Cytochrome P450 2C19): > 40 µM
- AUC [9]: 19.2 µM·h
- AUC [10]: 162 µM·h
- Activity (Homo sapiens): Non-Toxic
- Vd [11]: 0.45 L/kg
- solubility [12]: 9 µg/mL (≈ 25.9 µM)
- clearance [13]: 9.7 mL/min/kg
- solubility [14]: 234 µg/mL (≈ 674 µM)
- Cmax [15]: 6.12 µM
- Cmax [16]: 72.8 µM
- half-life [17]: 240 min
- fraction unbound [18]: 0.024
- Papp B→A at 3 µM [19]: 24 ×10⁻⁶ cm/s
- Tmax [20]: 15 min
- solubility [21]: 21 µg/mL (≈ 60.5 µM)
- AUC [22]: 19.1 µM·h
- IC50 [23]: 0.003 µM
- IC50 (HepG2): ≥ 45 µM
- Tmax [24]: 15 min
- half-life [25]: 390 min
